Reference: ChEMBL document CHEMBL1221405, “Chlorinated iridoid glucosides from Veronica longifolia and their antioxidant activity” (J Nat Prod, 2010)
Converted amounts (≈) assume the structure as drawn.

Experiments:
Type in all cases: functional
[1] = test system: Radical scavenging activity; assay: Antioxidant activity assessed as DPPH radical scavenging activity after 30 mins
Outline: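 Compounds in MeOH at various concentrations were added to DPPH in MeOH (80 µg/mL). After 30 min, remaining DPPH was read by absorbance at 520 nm. Scavenging was calculated against a blank (100%) holding only DPPH and solvent.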

[2] = Antioxidant activity assessed as nitric oxide scavenging activity after 150 mins by Griess assay
Outline: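 Serially diluted samples were mixed with an equal volume of 10 mM sodium nitroprusside in PBS and incubated under light at room temperature for 150 min. After 10 min, nitrite chromophore absorbance was read at 577 nm.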

[3] = Antioxidant activity assessed as superoxide radical scavenging activity by NBT method
Outline: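 Alkaline DMSO method (modified Kunchandy and Rao). Samples in DMSO were mixed with NBT (1 mg/mL in DMSO). Alkaline DMSO (DMSO with 5 mM NaOH in water) was added to give the final mixture. Absorbance was read at 560 nm.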

Row | IC50 [1] [µg/mL] | IC50 [2] [µg/mL] | IC50 [3] [µg/mL] | Compound
1 | 19 (≈ 33.9 µM) | 285 (≈ 508 µM) | 199 (≈ 355 µM) | O=C(/C=C/c1ccc(O)c(O)c1)O[C@H]1[C@@H]2C=CO[C@@H](O[C@H]3O[C@@H](CO)[C@H](O)[C@@H](O)[C@@H]3O)[C@@H]2[C@](O)(CO)[C@@H]1Cl [LONGIFOLIOSIDE B]
2 | 27 (≈ 50.5 µM) | 149 (≈ 279 µM) | 92 (≈ 172 µM) | O=C(O[C@H]1[C@@H]2C=CO[C@@H](O[C@H]3O[C@@H](CO)[C@H](O)[C@@H](O)[C@@H]3O)[C@@H]2[C@](O)(CO)[C@@H]1Cl)c1ccc(O)c(O)c1 [LONGIFOLIOSIDES A]
3 | < 10 | > 1000 | 13 (≈ 73.8 µM) | O=C1O[C@H]([C@@H](O)CO)C(O)=C1O [ASCORBIC ACID]

Row | Compound | IC50 [1] [µg/mL] | IC50 [2] [µg/mL] | IC50 [3] [µg/mL]
4 | O=c1c(O)c(-c2ccc(O)c(O)c2)oc2cc(O)cc(O)c12 [QUERCETIN] | < 10 | 96 (≈ 318 µM) | 68 (≈ 225 µM)
